pKi: −log10 of the molar value. Active and inactive are the calls of the source. The rule behind the calls is not given here.

The values that follow come from ChEMBL document CHEMBL1126752, “Synthesis and biological activity of cis-(3aR)-(-)-2,3,3a,4,5,9b-hexahydro- 3-propyl-1H-benz[e]indole-9-carboxamide: a potent and selective 5-HT1A receptor agonist with good oral availability” (J Med Chem, 1993).

In data set [1] the test system is Rattus norvegicus. As to the kind of experiment: 5-HTP accumulation in corpus striatum of reserpinized rats following subcutaneous administration at highest dose tested (50 umol/kg); Inactive. The data set is classed as functional, organism-based.
Data set [2] has as its system Rattus norvegicus. As to the kind of experiment: 5-HTP accumulation in hemispheres of reserpinized rats following subcutaneous administration at highest dose tested (50 umol/kg); Inactive. It counts as functional, organism-based.
Data set [3] concerns Rattus norvegicus. As to the kind of experiment: 5-HTP accumulation in limbic system of reserpinized rats following subcutaneous administration at highest dose tested (50 umol/kg); Inactive. The data set is classed as functional, organism-based.
Data set [4] has as its system Rattus norvegicus. The experiment in a line: DOPA accumulation in corpus striatum of reserpinized rats following subcutaneous administration at highest dose tested (50 umol/kg); Inactive. The data set is classed as functional, organism-based.
The subject of data set [5] is Rattus norvegicus. The experiment in a line: DOPA accumulation in hemispheres of reserpinized rats following subcutaneous administration at highest dose tested (50 umol/kg); Inactive. It counts as functional, organism-based.
Data set [6] relates to Rattus norvegicus. The experiment in a line: DOPA accumulation in limbic system of reserpinized rats following subcutaneous administration at highest dose tested (50 umol/kg); Inactive. The data set is classed as functional, organism-based.
The species entered for data set [7] is Rattus norvegicus. The experiment in a line: Compound was tested for gross behavioral response in rats; no change. It counts as functional, organism-based.
Data set [8] deals with T1, 5-hydroxytryptamine receptor 1A (Homo sapiens, UniProt P08908).
T1 sequence (P08908 whole entry): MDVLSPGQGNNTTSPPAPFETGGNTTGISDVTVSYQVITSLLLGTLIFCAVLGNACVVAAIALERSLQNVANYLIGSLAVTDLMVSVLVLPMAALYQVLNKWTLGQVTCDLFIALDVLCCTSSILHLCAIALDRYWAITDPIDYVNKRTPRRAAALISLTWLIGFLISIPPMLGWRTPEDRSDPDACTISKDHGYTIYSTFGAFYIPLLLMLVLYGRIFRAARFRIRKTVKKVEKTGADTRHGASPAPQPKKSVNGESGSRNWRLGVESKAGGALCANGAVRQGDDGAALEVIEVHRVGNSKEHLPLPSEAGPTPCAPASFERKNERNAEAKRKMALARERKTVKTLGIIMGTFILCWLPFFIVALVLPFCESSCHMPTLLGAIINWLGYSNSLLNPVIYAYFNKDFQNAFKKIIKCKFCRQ
As to the kind of experiment: Binding affinity against [3H]8-OH-DPAT-labeled 5-hydroxytryptamine 1A receptor sites in cloned CHO cells. The data set is classed as cell-based. In a few lines: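 Competition binding against [3H]-8-OH-DPAT (85 Ci/mmol, 1.2 nM) using 11 dilutions of test compound. Receptor was cloned mammalian 5-HT1A expressed in CHO-K1 cells. IC50 from a one-site nonlinear least-squares fit, converted to Ki by Cheng-Prusoff. Ki reported ±SEM.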

Data set [9] in a line: Half-life time in rats. The data set is classed as ADME, organism-based. Particulars: rat, in vivo. Put shortly: (§1)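 Male Sprague-Dawley rats (300 g) sampled from arterial catheters 24 h after surgery over 10-24 h. Dosing was 5 µmol/kg iv and 40 µmol/kg po, with oral rats fasted 18 h. Parent drug in blood measured by GC/MS after pH 11 dichloromethane extraction with internal standard, samples run in duplicate. Availability from po/iv AUC ratio (n = 4).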

Data set [10] concerns Felis catus. The experiment in a line: Maximum decrease in blood pressure observed following 1 mg/kg dose in anesthetized cat. Also on record: unit not given here. It counts as functional. In a few lines: (§2)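 Adult cats (2.5-4.0 kg) anesthetized with ketamine 11 mg/kg im then chloralose 80 mg/kg iv. Animals paralyzed with gallamine, ventilated, and kept at 37-38 °C. Blood pressure recorded via femoral artery. Sympathetic activity quantified by cumulative integration. Increasing doses given iv cumulatively at 20-min intervals.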

Data set [11] concerns Felis catus. As to the kind of experiment: Maximum decrease in sympathetic nerve discharge in anesthetized cat. It counts as functional. Put shortly:
as §2

Data set [12] concerns Felis catus. The experiment in a line: Percent arterial blood pressure at sympathetic nerve discharge in anesthetized cat. It counts as functional. In a few lines:
as §2

Data set [13] deals with Felis catus. As to the kind of experiment: Inhibition of sympathetic nerve discharge (SND) in anesthetized cat. It counts as functional. Put shortly: as §2
Data set [14] concerns Mus musculus. As to the kind of experiment: Swimming activity of the treated mice/control mice at 39 umol/kg, sc. It counts as functional.
The subject of data set [15] is Mus musculus. The experiment in a line: Swimming activity of the treated mice/control mice at 1.2 umol/kg, sc. It counts as functional.
Data set [16] deals with Mus musculus. The experiment in a line: Swimming activity of the treated mice/control mice at 12 umol/kg, sc (p < 0.001). The data set is classed as functional.
Data set [17] deals with Mus musculus. As to the kind of experiment: Swimming activity of the treated mice/control mice at 3.9 umol/kg, sc (p < 0.001). It counts as functional.
The test system of data set [18] is Rattus norvegicus. The experiment in a line: 5-HTP accumulation in corpus striatum of reserpinized rats following peroral administration. It counts as functional. The following applies: po.
For data set [19], the species on record is Rattus norvegicus. The experiment in a line: Inhibition of 5-HT1A cell firing in rats. It counts as functional. Put shortly:
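Male Sprague-Dawley rats (280-330 g) under chloral hydrate anesthesia (400 mg/kg ip), drug given iv via femoral vein in distilled water. Dorsal raphe serotonergic neurons recorded extracellularly and confirmed histologically by dye deposit. Firing rate followed by integrated ratemeter.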

For data set [20], the system named is Rattus norvegicus. As to the kind of experiment: 5-HTP accumulation in corpus striatum of reserpinized rats following subcutaneous administration. Particulars: sc. It counts as functional.
Data set [21] concerns Rattus norvegicus. As to the kind of experiment: 5-HTP accumulation in hemispheres of reserpinized rats following peroral administration. The following applies: po. It counts as functional.
Data set [22] relates to Rattus norvegicus. The experiment in a line: 5-HTP accumulation in hemispheres of reserpinized rats following subcutaneous administration. The data set is classed as functional. The following applies: sc.
For data set [23], the system named is Rattus norvegicus. As to the kind of experiment: 5-HTP accumulation in limbic system of reserpinized rats following peroral administration. The data set is classed as functional. The following applies: po.
The test system of data set [24] is Rattus norvegicus. The experiment in a line: 5-HTP accumulation in limbic system of reserpinized rats following subcutaneous administration. The data set is classed as functional. Particulars: sc.
Data set [25] concerns Rattus norvegicus. As to the kind of experiment: In vivo motor activity at 12.5 umol/kg (po) in male rats expressed as accumulated counts/30 min (p < 0.001). The data set is classed as functional.
The subject of data set [26] is Rattus norvegicus. The experiment in a line: In vivo motor activity at 12.5 umol/kg (sc) in male rats expressed as accumulated counts/30 min (p < 0.001). It counts as functional.
Data set [27] deals with Mus musculus. As to the kind of experiment: Effect on hypothermia in mice following peroral administration. Particulars: po.
For data set [28], the system named is Mus musculus. As to the kind of experiment: Effect on hypothermia in mice following subcutaneous administration. The following applies: sc.
In data set [29] the test system is Rattus norvegicus. The experiment in a line: DOPA accumulation in corpus striatum of reserpinized rats following peroral administration at highest dose tested (50 umol/kg); Inactive. It counts as functional, organism-based.
Data set [30] deals with Rattus norvegicus. As to the kind of experiment: DOPA accumulation in hemispheres of reserpinized rats following peroral administration at highest dose tested (50 umol/kg); Inactive. The data set is classed as functional, organism-based.
Data set [31] relates to Rattus norvegicus. The experiment in a line: DOPA accumulation in limbic system of reserpinized rats following peroral administration at highest dose tested (50 umol/kg); Inactive. The data set is classed as functional, organism-based.
Data set [32] is filed under the species Rattus norvegicus. As to the kind of experiment: Compound was tested for gross behavioral response in rats; full-blown 5-HT syndrome. The data set is classed as functional, organism-based.
In data set [33] the test system is Rattus norvegicus. As to the kind of experiment: Oral availability obtained from blood plasma levels of the parent compound following 5 umol /kg intravenous and 40 umol /kg peroral administration. It counts as functional, organism-based. Put shortly:
as §1

Data set [34] has as its system Mus musculus. The experiment in a line: Swimming activity of the treated mice/control mice at 12 umol/kg, sc. It counts as functional.
Data set [35] concerns Mus musculus. As to the kind of experiment: Swimming activity of the treated mice/control mice at 39 umol/kg, sc (p < 0.05). It counts as functional.
The species entered for data set [36] is Rattus norvegicus. The experiment in a line: Compound was tested for gross behavioral response in rats; partial 5-HT syndrome. The data set is classed as functional, organism-based.

`CCCN1CCC2c3c(cccc3C(N)=O)CC[C@@H]21` (single isomer, unassigned; (+)-3b): the ED50 entry in the data set on Rattus norvegicus [1], in the data set with Rattus norvegicus [2], in the data set on Rattus norvegicus [3], with Rattus norvegicus [4], in the data set with Rattus norvegicus [5] and with Rattus norvegicus [6] was “inactive” each time. Besides, the Response entry in the data set filed under Rattus norvegicus [7] is “inactive”.
In data set [8], `CCCN1CC[C@H]2c3c(cccc3C(N)=O)CC[C@H]21` (stereo in doubt; (-)-3a) [listing 1 of 2 here] had a pKi of 8.72. The half-life in data set [9] is 2 h. Further, the Max decrease is on record as 52 with Felis catus [10] and 0 in the data set with Felis catus [11]. In the data set with Felis catus [12], this compound yielded a BP of 83%. The ED50 with Felis catus [13] was 0.049 µmol/kg; in the data set on Rattus norvegicus [18], below 0.2 µmol/kg; in the data set listed under Rattus norvegicus [19], 0.023 µmol/kg; with Rattus norvegicus [20] it was 0.07 µmol/kg; in the data set with Rattus norvegicus [21], 0.28 µmol/kg; in the data set with Rattus norvegicus [22], 0.32 µmol/kg. Besides, the median effective dose (ED50) with Rattus norvegicus [23] amounted to 0.23 µmol/kg; in the data set with Rattus norvegicus [24], 0.28 µmol/kg; with Mus musculus [27], 2.8 µmol/kg; with Mus musculus [28], 0.4 µmol/kg. In addition, the Swimming activity in the data set with Mus musculus [14] was determined as 1.1; with Mus musculus [15] it was 1.5; with Mus musculus [16], 7.1; in the data set on Mus musculus [17], 4.7. Moreover, the “Accumulated counts/30 min” value was found to be 173 with Rattus norvegicus [25] and 249 in the data set on Rattus norvegicus [26].
For `CCCN1CC[C@H]2c3c(cccc3C(N)=O)CC[C@H]21` (stereo in doubt; (-)-3a) [listing 2 of 2 here], the NA entry with Rattus norvegicus [29], with Rattus norvegicus [4], in the data set with Rattus norvegicus [30], with Rattus norvegicus [5], with Rattus norvegicus [31] and in the data set on Rattus norvegicus [6] was “inactive” each time. Moreover, the Response result in the data set listed under Rattus norvegicus [32] is “Active”. In the data set on Rattus norvegicus [33], the bioavailability came to 46%.
For `CCCN1CC[C@H]2c3c(cccc3C(N)=O)CC[C@H]21` (stereo in doubt; (-)-3b) [listing 1 of 2 here], the pKi in data set [8] is 7.55. Moreover, the Swimming activity with Mus musculus [34] worked out at 0.7; with Mus musculus [35], 1.7.
In the case of `CCCN1CC[C@H]2c3c(cccc3C(N)=O)CC[C@H]21` (stereo in doubt; (-)-3b) [listing 2 of 2 here], the ED50 entry with Rattus norvegicus [4], with Rattus norvegicus [5] and with Rattus norvegicus [6] was “inactive” each time. Also, the Response entry in the data set filed under Rattus norvegicus [36] is “Partially active”.
